The record followed here is ChEMBL document CHEMBL1139586, “A linear discrimination analysis based virtual screening of trichomonacidal lead-like compounds: outcomes of in silico studies supported by experimental results” (2005).

What all share (format): functional
For test [1], the system named is Trichomonas vaginalis. Put plainly: In vitro cytocidal activity against Trichomonas vaginalis at a dose of 100 ug/ml after 48 hours. The method in brief:
(§1)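 T. vaginalis strain JH31A grown in modified Diamond medium with equine serum at 37 °C, 5% CO2. Test agents added 6 h after seeding (0 h). Viable protozoa counted by Neubauer chamber after 24 and 48 h incubation at 37 °C. Cytocidal activity is the percentage reduction in viable organisms relative to untreated controls, from microscopic counts.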

Test [2] concerns Trichomonas vaginalis. The test is described as follows: In vitro cytostatic activity against Trichomonas vaginalis at a dose of 10 ug/ml after 24 hours. The gist of the method:
(§2)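 T. vaginalis JH31A cultured in modified Diamond medium plus equine serum, 37 °C, 5% CO2. Compounds added at 100, 10 and 1 µg/ml 6 h post-seeding (0 h). Neubauer-chamber counts of viable parasites at 24 and 48 h. Cytostatic activity is the percentage growth inhibition relative to untreated controls.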

In test [3] the test system is Trichomonas vaginalis. Put plainly: In vitro cytostatic activity against Trichomonas vaginalis at a dose of 10 ug/ml after 48 hours. The gist of the method:
as §2

For test [4], the system named is Trichomonas vaginalis. Put plainly: In vitro cytocidal activity against Trichomonas vaginalis at a dose of 100 ug/ml after 24 hours. The gist of the method:
as §1

For test [5], the system named is Trichomonas vaginalis. The test is described as follows: In vitro cytostatic activity against Trichomonas vaginalis at a dose of 1 ug/ml after 24 hours. The method in brief: as §2
Test [6] concerns Trichomonas vaginalis. The test is described as follows: In vitro cytostatic activity against Trichomonas vaginalis at a dose of 1 ug/ml after 48 hours. The gist of the method: as §2
The subject of test [7] is Trichomonas vaginalis. The test is described as follows: In vitro cytocidal activity against Trichomonas vaginalis at a dose of 2 mg/ml after 48 hours. The gist of the method:
as §1

Test [8] concerns Trichomonas vaginalis. Put plainly: In vitro cytocidal activity against Trichomonas vaginalis at a dose of 0.5 mg/ml after 48 hours. The gist of the method: as §1
The test system of test [9] is Trichomonas vaginalis. Put plainly: In vitro cytocidal activity against Trichomonas vaginalis at a dose of 1 mg/mL after 24 hours. The gist of the method:
as §1

Test [10] relates to Trichomonas vaginalis. The test is described as follows: In vitro cytocidal activity against Trichomonas vaginalis at a dose of 0.5 mg/ml after 24 hours. The gist of the method: as §1
Test [11] relates to Trichomonas vaginalis. Put plainly: In vitro cytocidal activity against Trichomonas vaginalis at a dose of 1 mg/mL after 48 hours. The method in brief:
as §1

The test system of test [12] is Trichomonas vaginalis. The test is described as follows: In vitro cytocidal activity against Trichomonas vaginalis at a dose of 2 mg/ml after 24 hours. The gist of the method: as §1
Test [13] has as its system Trichomonas vaginalis. The test is described as follows: In vitro cytostatic activity against Trichomonas vaginalis at a dose of 100 ug/ml after 24 hours. The gist of the method:
as §2

Test [14] has as its system Trichomonas vaginalis. Put plainly: In vitro cytostatic activity against Trichomonas vaginalis at a dose of 100 ug/ml after 48 hours. The method in brief: as §2
Test [15] has as its system Trichomonas vaginalis. The test is described as follows: In vitro cytocidal activity against Trichomonas vaginalis at a dose of 10 ug/ml after 48 hours. The method in brief: as §1

Take `O=C1Nc2cc([N+](=O)[O-])ccc2N2CCCCC12` (centres undefined): the Cytocidal activity with Trichomonas vaginalis [1] is 100%; in the test with Trichomonas vaginalis [4], 98.43%. The Cytostatic activity in the test with Trichomonas vaginalis [2] was determined as 57.45%; in the test on Trichomonas vaginalis [3], 75.15%; in the test with Trichomonas vaginalis [5] it was 0%; in the test with Trichomonas vaginalis [6], 0%.
Turning to `CN1C(=O)C[N+](C)(C)c2ccc([N+](=O)[O-])cc21.[Cl-]`, the Cytocidal activity with Trichomonas vaginalis [1] and in the test with Trichomonas vaginalis [4] was 100% in each case. For the same molecule, the Cytostatic activity in the test with Trichomonas vaginalis [2] came to 72.85%; in the test with Trichomonas vaginalis [3], 1.13%; in the test on Trichomonas vaginalis [5], 0.17%; in the test with Trichomonas vaginalis [6] it was 0.78%.
In the case of `Cc1ncc([N+](=O)[O-])n1CCO` [METRONIDAZOLE], the Cytocidal activity with Trichomonas vaginalis [7] is 100%; in the test on Trichomonas vaginalis [8], 98.79%; in the test with Trichomonas vaginalis [9], 99.18%; in the test on Trichomonas vaginalis [10], 98.19%; in the test with Trichomonas vaginalis [11] it was 99.72%; in the test on Trichomonas vaginalis [12], 99.63%.
Consider `O=C1Nc2cc([N+](=O)[O-])ccc2N2Cc3ccccc3CC12` (centres undefined), for which the Cytostatic activity with Trichomonas vaginalis [13] is 85.53%; with Trichomonas vaginalis [2], 51.82%; in the test on Trichomonas vaginalis [14], 81.25%; in the test with Trichomonas vaginalis [3] it was 37.15%; in the test with Trichomonas vaginalis [5], 0%; in the test with Trichomonas vaginalis [6], 0%.
Regarding `O=C1Nc2cc([N+](=O)[O-])ccc2N2CCCC12` (centres undefined), the Cytocidal activity with Trichomonas vaginalis [1] turned out to be 100%; in the test with Trichomonas vaginalis [4], 59.99%. The Cytostatic activity with Trichomonas vaginalis [2] is listed as 33.48%; in the test on Trichomonas vaginalis [3] it was 54.22%; with Trichomonas vaginalis [5] it was 11.09%; in the test on Trichomonas vaginalis [6], 17.32%.
Take `CN1C(=O)CN(CCCCCCl)c2ccc([N+](=O)[O-])cc21`: the Cytocidal activity amounted to 100% in the test with Trichomonas vaginalis [1], 100% in the test on Trichomonas vaginalis [4] and 93.94% with Trichomonas vaginalis [15]. Moreover, the Cytostatic activity came out at 72.68% with Trichomonas vaginalis [2], 0% in the test on Trichomonas vaginalis [5] and 69.96% in the test on Trichomonas vaginalis [6].
With `CN1CC(=O)Nc2cc([N+](=O)[O-])ccc21`, the Cytocidal activity in the test on Trichomonas vaginalis [1] and with Trichomonas vaginalis [4] was 100% in each case. In addition, the Cytostatic activity is reported as 59.05% in the test with Trichomonas vaginalis [2], 13.97% in the test with Trichomonas vaginalis [3], 0% with Trichomonas vaginalis [5] and 8.32% in the test with Trichomonas vaginalis [6].
With `CN1CC(=O)N(C)c2cc([N+](=O)[O-])ccc21`, the figures for the Cytocidal activity in the test with Trichomonas vaginalis [1], in the test with Trichomonas vaginalis [4] and with Trichomonas vaginalis [15] were 100%, 100% and 92.03%, respectively. Further, the Cytostatic activity in the test with Trichomonas vaginalis [2] is 71.11%; in the test on Trichomonas vaginalis [5], 0%; in the test with Trichomonas vaginalis [6], 0%.
As for `O=C1CN(CCCCCCCl)c2ccc([N+](=O)[O-])cc2N1`, the Cytocidal activity in the test on Trichomonas vaginalis [1] amounted to 99.83%; in the test with Trichomonas vaginalis [4] it was 99.15%. The Cytostatic activity was 79.28% in the test on Trichomonas vaginalis [2], 30.56% with Trichomonas vaginalis [3], 8.76% with Trichomonas vaginalis [5] and 0% with Trichomonas vaginalis [6].
